HCT116 PTEN-null – suppresses growth of cells with PTEN deletion. HCT116 PTEN-null viability, CellTiter-Glo, 60 h; hits give low values. viability, % at 10 µM. 1.2% of 140,000 active;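 active = viability at or below a set limit, 4 SD under the median of all tested compounds, cut at about 3.7% in these data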;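 note: PTEN knockout HCT116 line with beta catenin targeted HCT116 as companion control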
bCat KO growth – beta-catenin-lacking colon tumor cell growth suppression | HCT116 beta-catenin knockout viability, CellTiter-Glo, 60 h; hits give low values | viability, % at 10 µM | 1.5% of 140,000 active | AID 818;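 active = viability at or under a set limit, the compound median less 4 SD, cut at about 6% in these data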;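 note: 0% = Hyamine 1622 control at 20 µM and 100% = untreated cell control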
HUVEC prolif 384 – inhibitors of human endothelial cell proliferation | HUVEC proliferation, CellTiter-Glo luminescence, 72 h; hits give low values | 1.1% of 86,000 active | viability, % at 10 µM (by protocol);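 active = viability at or below 30%; inactive = viability above 30%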;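 note: 100% = median luminescence of DMSO-only cell control wells on each plate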
H69AR inhibit – blocks growth of human H69AR lung tumor cells | 6% of 85,000 active | AID 598 | viability, % at 10 µM | H69AR lung tumor viability, ATP luminescence, 72 h; hits give low values;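 active = viability at or below 40%; inactive = viability above 40%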;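 note: multidrug resistant small cell line overexpressing MRP-1 efflux transporter; 100% = mean luminescence of untreated control wells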
Lung fibro prol – blocks proliferation of human lung fibroblasts; LL 47 human lung fibroblast viability, ATP luminescence; hits give low values; viability, % at 10 µM; 1.1% of 85,000 active;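 active = viability at or below 50% in the single dose screen; inactive = viability above 50%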;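 note: compound exposure lasted 72 h before the ATP readout; 100% = median luminescence of untreated cell-only wells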
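Signal: luminescent ATP detection, CellTiter-Glo; assay system: LL 47 human lung fibroblasts; input: 1,150 cells/well; incubation: overnight cell rest, 72 h compound treatment at 37 °C; measure: % viability versus median cells-only luminescence; medium: IMEM growth medium with 15% fetal bovine serum; dosing: compound addition at 0.1% DMSO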
* = called active by the depositor; · = no result given. The sample as a whole holds a higher share of hits than the screen did.

SMILES	HCT116 PTEN-null	bCat KO growth	HUVEC prolif 384	H69AR inhibit	Lung fibro prol
CN(CCO)c1cc(Sc2nc3ccccc3s2)c2nonc2c1[N+](=O)[O-]	102	110	75	4.3*	30*
Cc1ccsc1C1NC(=O)c2ccccc2N1 (configuration not stated)	74	72	63	23*	88
CSc1nc2c(cnn2-c2ccc(C)c(C)c2)c(=O)[nH]1	5	19	38	20*	100
CC(C)C(C)(C#N)NC(=O)CSc1nnc(-c2ccccc2)o1 (configuration not stated)	106	99	101	91	103
Cc1ccc(-c2nnc(Nc3ccccc3)c3ccccc23)cc1S(=O)(=O)NCC1CCCO1 (configuration not stated)	68	77	·	·	·
C=CCn1c(SCC(=O)Nc2nc(C)cs2)nnc1C(NC(=O)c1ccccc1)C(C)C (configuration not stated)	96	94	93	14*	100
Cc1ccc(-c2cc(-c3ccc(Cl)cc3)c(C#N)c(N)n2)o1	55	44	58	7.1*	71
c1ccc(-n2nnnc2Sc2ncnc3sc4c(c23)CCCC4)cc1	4	4.5*	·	·	·
CCCCC1CCC(/C(N)=N/O)CC1 (configuration not stated)	91	81	85	27*	·
O=C(Nc1ccc2snnc2c1)Nc1cccc2ccccc12	4	9	60	9.3*	92
COc1cc2nc(NCCCN3CCN(C)CC3)n3nc(-c4ccccc4)nc3c2cc1OC	1.9*	2.2*	25*	28*	87
Cc1cccc(N/C=C/C(=O)c2cccs2)c1C	60	72	·	·	·
CCc1ccc(C(=O)CN(C#N)c2nc(C)cc(C)n2)cc1	84	87	55	60	92
Nc1nnc(-c2cccnc2)s1	94	91	95	72	105
Cc1ccccc1-n1ncc2c(SCC(=O)NCc3cccs3)ncnc21	22	25	66	28*	79
COc1ccc(NC(=O)CSc2nc3c(c(=O)[nH]2)CCC3)cc1OC	103	87	·	·	·
Cc1cc(N2CCN(c3cccc(C(F)(F)F)c3)CC2)n2ncnc2n1	69	67	89	74	95
Cc1ccc(-c2nnn(CC(=O)N(CC(=O)NC3CCCC3)c3cnc4ccccc4c3)n2)o1	90	90	98	76	100
NS(=O)(=O)c1ccc(NC(=S)Nc2cc(Cl)c(Cl)cc2Cl)cc1	92	98	·	·	·
CCCCC(=O)NC(Nc1nc(C2CC2)cs1)(C(=O)OCC)C(F)(F)F (configuration not stated)	79	93	95	93	95
CCOc1cc(/C=C\[N+](=O)[O-])ccc1OCC(=O)Nc1ccccc1C	1.9*	2.1*	·	·	·
O=C(CSc1nnc(-c2ccccc2NC(=O)c2ccccc2)o1)OC1CCCCC1	·	·	85	52	104
Cc1cc(S(=O)(=O)NCCCN2CCOCC2)ccc1F	89	91	99	109	·
O=c1/c(=C/c2ccco2)sc2n1CN(c1cccc(Br)c1)CN=2	74	80	39	32*	99
O=C(CSc1nnc(SCc2ccc(Cl)cc2)s1)N/N=C/c1c[nH]c2ccccc12	14	5.2*	·	·	·
SMILES	HCT116 PTEN-null	bCat KO growth	HUVEC prolif 384	H69AR inhibit	Lung fibro prol
COc1ccc2cc3c(N)nn(C(=O)C4CCC(C(C)(C)C)CC4)c3nc2c1 (configuration not stated)	16	25	·	·	·
Cc1cnc(NC(=O)CCCc2nc3ccccc3s2)s1	10	15	30*	71	35*
O=C(Nc1ccc(F)cc1)Nc1ccc(N2CCCC2)c(S(=O)(=O)Nc2ccccc2Cl)c1	1.9*	2.8*	·	·	·
COc1cccc(-c2nc(CS(=O)(=O)CC(=O)NCCCN3CCc4ccccc4C3)c(C)o2)c1	81	81	78	88	89
CC(C)CNC(=O)CC(=O)N/N=C/c1ccc(F)cc1	95	88	·	·	·
CCCN(CCC)S(=O)(=O)c1ccc(C(=O)Nc2nnc(-c3cccc(OC)c3)o2)cc1	10	10	1.7*	16*	12*
COc1ccc2c(c1)c(C(=O)CNc1nc(C)cs1)c(C)n2C	71	81	87	68	90
Cc1ccc2nc(NC(=O)c3cccc(-c4cc5ccccc5oc4=O)c3)sc2c1	2.2*	3.0*	·	·	·
CCN(CC)S(=O)(=O)c1ccc(C)c(NC(=S)NNC(=O)C2CC2)c1	102	89	·	·	·
O=C(OCC1OC(n2cnc3c(N(C(=O)c4ccccc4)C(=O)c4ccccc4)ncnc32)C(O)C1F)c1ccccc1 (configuration not stated)	82	78	84	2.7*	105
O=c1c2c3nc4ccccc4nc3n(-c3ccc4c(c3)OCCO4)c2ncn1CC1CCCO1 (configuration not stated)	·	·	102	90	109
CCOc1ccc2[nH]c(=O)c(CN(Cc3cccs3)C(CC)c3nnnn3C(C)(C)CC)cc2c1 (configuration not stated)	18	30	56	4.9*	62
N#Cc1nc(COc2ccccc2)oc1NCCN1CCOCC1	88	102	·	·	·
CC(C)=C1C2CCC1C1C(=O)N(c3nc(-c4ccccc4)c(C)s3)C(=O)C21 (configuration not stated)	87	95	·	·	·
